Results on 7 molecules are retold here after article PMC5908246 (Cell reports, 2018).

One may read the Kd as a measure of binding affinity in units of concentration.

Entries after “also recorded” stand apart in the source; their conditions may differ. Read-outs that look alike come from different tables or passages of the source. A value given as a limit tells only on which side of the number the result lay.

The target in data set [1] is Gcn4 tAD (residues 1–134) labeled with Oregon Green 488 (S. cerevisiae) (UniProt P03069). Nature of the data set: fluorescence polarisation. In general terms: Fluorescence polarisation rises when a labelled molecule tumbles more slowly, as on binding a larger partner.
Data set [2] deals with Med15 activator-binding domain 1 (ABD1) (S. cerevisiae (yeast)) (UniProt P19659). Nature of the data set: ITC. (In general: ITC needs no label: the signal is the heat of the interaction.)
Data set [3] deals with Gcn4 N-terminal activation domain (nAD; residues 1–100) (S. cerevisiae) (UniProt P03069). Nature of the data set: ITC.
For data set [4], the target named is Gcn4 cAD (residues 101–134) labeled with Oregon Green 488 (S. cerevisiae) (UniProt P03069). Nature of the data set: fluorescence polarisation.
In data set [5] the target is T1, Med15 ABD1 (Saccharomyces cerevisiae, UniProt P19659).
T1 sequence (P19659 158-238 limits assumed): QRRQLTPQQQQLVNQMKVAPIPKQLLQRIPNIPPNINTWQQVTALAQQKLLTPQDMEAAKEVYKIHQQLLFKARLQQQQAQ
The data set can be described thus: ITC binding, Med15 ABD1. Also on record: species or system S. cerevisiae. The following applies: 200 mM KCl. The method in brief:
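ITC was run on a MicroCal ITC200 in 20 mM KH2PO4 (pH 7.5), 200 mM KCl. Med15 ABD1 in the cell (0.150 mM) was titrated with Gcn4 nAD from the syringe (1.50 mM). Thermodynamic parameters came from a single binding site model fit.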

For data set [6], the target named is T2, Med15 ABD2 (Saccharomyces cerevisiae, UniProt P19659).
T2 sequence (P19659 277-368): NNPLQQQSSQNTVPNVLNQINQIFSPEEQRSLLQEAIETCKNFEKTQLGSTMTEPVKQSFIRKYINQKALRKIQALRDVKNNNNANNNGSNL
The data set can be described thus: ITC binding, Med15 ABD2. Also on record: species or system S. cerevisiae. The following applies: 20 mM KH2PO4 (pH 7.5), 200 mM KCl, nAD 0.111 mM vs ABD2 1.60 mM, ABD2 0.224 mM vs cAD 2.35 mM, not measurable due to weak binding or low heats of binding.

In data set [7] the target is T3, Med15 ABD3 (Saccharomyces cerevisiae, UniProt P19659).
T3 sequence (P19659 484-651): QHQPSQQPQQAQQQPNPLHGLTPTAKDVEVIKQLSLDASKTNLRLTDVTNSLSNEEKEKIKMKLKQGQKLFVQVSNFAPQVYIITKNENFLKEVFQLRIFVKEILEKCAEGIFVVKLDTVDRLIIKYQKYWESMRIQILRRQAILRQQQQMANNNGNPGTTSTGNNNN
The data set can be described thus: ITC binding, Med15 ABD3. Also on record: species or system S. cerevisiae. As to conditions: 20 mM KH2PO4 (pH 7.5), 200 mM KCl. The method in brief:
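ITC was run on a MicroCal ITC200 in 20 mM KH2PO4 (pH 7.5), 200 mM KCl. In one run, Gcn4 nAD in the cell (0.111 mM) was titrated with Med15 ABD3 from the syringe (1.12 mM). In the other, ABD3 in the cell (0.236 mM) was titrated with Gcn4 cAD (2.35 mM). Data were fitted with a single binding site model.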

The target in data set [8] is T1, Med15 ABD1. The data set can be described thus: NMR secondary structure propensity upon binding ABD1. Also on record: species or system S. cerevisiae. The following applies: bound to ABD1; backbone chemical shifts, ncSPC; 25°C. The method, boiled down: (§1)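 ¹³C,¹⁵N-labelled Gcn4 nAD was titrated with unlabelled Med15 ABD at ~200 μM labelled sample. Bound-state assignments were checked by triple-resonance experiments. Secondary structure propensity came from backbone chemical shifts via ncSPC.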

Data set [9] has as its target T2, Med15 ABD2. Nature of the data set: NMR secondary structure propensity upon binding ABD2. As to conditions: bound to ABD2, saturating; backbone chemical shifts, ncSPC; 25°C. Also on record: species or system S. cerevisiae. The method, boiled down:
as §1

Data set [10] relates to Med15 KIX domain (in KIX123). Nature of the data set: EDC crosslinking-MS, KIX123-tAD, links to KIX. The class given is binding, S. cerevisiae. The following applies: EDC 7.5 mM, Sulfo-NHS 2 mM, 2 hr, room temperature; Gcn4 1–140. The method, boiled down:
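Gcn4 AD and KIX123 were purified by size exclusion into PBS (pH 7.2) and cross-linked for 2 hr at room temperature. Samples were reduced (50 mM TCEP, 8 M urea, 37°C, 15 min), alkylated (15 mM iodoacetamide, dark, 37°C, 1 hr), diluted 10-fold in 100 mM ammonium bicarbonate and digested overnight at 37°C with trypsin (1:15 w/w). After C18 cleanup, peptides were run on an Orbitrap Elite with HCD and a 90 min 5–40% ACN gradient. pLink and Nexus searches used 5% FDR, and a crosslink required ≥4 consecutive b/y ions per peptide.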

Data set [11] concerns the target T1, Med15 ABD1. The following applies: FP; Oregon Green 488-labeled Gcn4 peptide; ref Herbig et al., 2010; cited from earlier work.
Data set [12] addresses T2, Med15 ABD2. The following applies: FP; Oregon Green 488-labeled Gcn4 peptide; ref Herbig et al., 2010; cited from earlier work.
Data set [13] concerns the target T3, Med15 ABD3. The following applies: FP; Oregon Green 488-labeled Gcn4 peptide; ref Herbig et al., 2010; cited from earlier work.
The next data set addresses T4, Med15 KIX (Saccharomyces cerevisiae, UniProt P19659).
T4 sequence (P19659 6-91): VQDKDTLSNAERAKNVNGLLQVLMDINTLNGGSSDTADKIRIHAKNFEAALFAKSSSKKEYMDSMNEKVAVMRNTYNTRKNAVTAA
As to conditions: FP; Oregon Green 488-labeled Gcn4 peptide; ref Herbig et al., 2010; cited from earlier work.

For data set [14], the target named is T5, Med15 ABD123 (Saccharomyces cerevisiae, UniProt P19659, DEL239-272/DEL373-483).
T5 sequence (P19659 with tags, fused parts or gaps DEL239-272/DEL373-483): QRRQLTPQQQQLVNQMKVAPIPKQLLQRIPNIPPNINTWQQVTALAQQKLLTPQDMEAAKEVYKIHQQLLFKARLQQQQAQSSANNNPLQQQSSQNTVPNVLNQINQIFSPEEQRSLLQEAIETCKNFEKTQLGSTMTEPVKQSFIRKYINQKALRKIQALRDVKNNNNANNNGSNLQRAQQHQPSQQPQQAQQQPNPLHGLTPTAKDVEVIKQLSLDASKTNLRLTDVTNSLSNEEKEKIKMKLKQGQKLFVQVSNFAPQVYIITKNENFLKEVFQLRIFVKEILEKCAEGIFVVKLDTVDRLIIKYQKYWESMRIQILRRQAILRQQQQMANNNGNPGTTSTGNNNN
As to conditions: FP; Oregon Green 488-labeled Gcn4 peptide; ref Herbig et al., 2010; cited from earlier work.

The target of data set [15] is T5, Med15 ABD123. Nature of the data set: Fluorescence polarization binding, Med15 ABD123. Also on record: species or system S. cerevisiae. As to conditions: tAD binding to ABD123. The method, boiled down:
(§2)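 Gcn4 tAD peptide labelled with Oregon Green 488 was titrated with 15 Med15 concentrations spanning 0–250 μM (ABD123 or KIX123). Proteins were in 20 mM KH2PO4 (pH 7.5), 200 mM KCl. Polarization was read on a Beacon 2000. Kd came from non-linear regression to a one-site total binding model (Bmax·X/(Kd+X) + NS·X + background).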

The next data set has as its system Med15 KIX123. The data set can be described thus: Fluorescence polarization binding, Med15 KIX123. Also on record: species or system S. cerevisiae. As to conditions: KIX123 vs ABD123. The method, boiled down:
as §2

In a further data set the test system is individual Med15 ABDs. Nature of the data set: ITC and/or FP binding to individual Med15 ABDs. Also on record: species or system S. cerevisiae. The method in brief:
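Med15 ABD and Gcn4 AD proteins came from E. coli BL21(DE3) RIL and were polished by size exclusion into 20 mM KH₂PO₄ (pH 7.5), 200 mM KCl; concentrations were set by UV-Vis. FP used Oregon Green 488-labelled Gcn4 peptides, with 15 Med15 concentrations (0–250 µM) against tAD and 0–225 µM ABD3 against cAD. FP data were fit to a one-site total binding model with a nonspecific term. ITC data were fit to a single-site model.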

For “Med15 activator-binding domain 1 (ABD1) (from UniProt P19659 158-238) (domain or fragment)”, the Kd in data set [1] is 2.66 µM.
“Gcn4 N-terminal activation domain (nAD; residues 1–100) (from UniProt P03069 1-100) (domain or fragment)”: in data set [2], the Kd came to 10.8 µM and the dH was determined as 2.45 kcal/mol.
In data set [1], “Med15 158–651 Δ239–272, Δ373–483 (ABD123) (from UniProt P19659 158-651) (domain or fragment)” came in with a Kd of 0.109 µM.
Take “Med15 activator-binding domain 3 (ABD3; Med15 484–651) (from UniProt P19659 484-651) (domain or fragment)”: the results for the Kd in data set [3], in [4] and in data set [1] were 23.9 µM, 13.9 µM and 4.4 µM, respectively. The molecule further had a dH in [3] of 7.02 kcal/mol.
For the molecule “Med15 activator-binding domain 2 (ABD2; residues 277–368) (from UniProt P19659 277-368) (domain or fragment)”, the Kd in data set [1] turned out to be 19.5 µM.

B1: nAD: N-terminal activation domain of Gcn4, residues 1–100 (protein, UniProt P03069 1-100, looked up, fragment)
chain: MSEYQPSLFALNPMGFSPLDGSKSTNENVSASTSTAKPMVGQLIFDKFIKTEEDPIIKQDTPSNLDFDFALPQTATAPDAKTVLPIPELDDAVVESFFSS
In the case of B1, the ΔH in the data set with Med15 ABD1 [5] (20 mM KH2PO4 (pH 7.5), nAD) is on record as 2,454 ± 78 cal/mol; with Med15 ABD3 [7], 7,015 ± 221 cal/mol. This molecule returned a ΔS with Med15 ABD1 [5] (20 mM KH2PO4 (pH 7.5), nAD) of 31.0 cal/mol/deg. Moreover, the Kd was 10.8 ± 1.5 µM with Med15 ABD1 [5] (Microcal ITC200, 20 mM KH2PO4 (pH 7.5), cell ABD1 0.150 mM, syringe nAD 1.50 mM, single binding site model); “unable to measure” with Med15 ABD2 [6]; 23.9 ± 2 µM in the data set with Med15 ABD3 [7] (nAD 0.111 mM vs ABD3 1.12 mM, ABD3 0.236 mM vs cAD 2.35 mM, single binding site model); 3.3 ± 0.5 µM in the data set with Med15 ABD1 [11]; 21.8 ± 3.8 µM in the data set with Med15 ABD2 [12]; 2.6 ± 0.4 µM with Med15 ABD3 [13]. Besides, the dissociation constant (Kd) entry in the data set with Med15 KIX was “neither nAD nor cAD showed detectable KIX binding; also recorded: unable to measure”; with Med15 ABD123 [14], 0.36 ± 0.02 µM. For the same molecule, the “helical content of the other three nAD hydrophobic clusters” value in the data set with Med15 ABD1 [8] is given as less than 20%. In the data set with Med15 ABD2 [9], the “helical content of C-terminal hydrophobic cluster (residues 94–98)” value was ~ 25%. For the same molecule, the “crosslinks to Med15 KIX domain” value in data set [10] was “crosslinks extensively to Gcn4 in the large complex, mainly to nAD”.

B2: tAD: tandem AD polypeptide, Gcn4 residues 1–134 (1–140 in crosslinking) (protein, UniProt P03069 1-134, looked up, fragment)
chain: MSEYQPSLFALNPMGFSPLDGSKSTNENVSASTSTAKPMVGQLIFDKFIKTEEDPIIKQDTPSNLDFDFALPQTATAPDAKTVLPIPELDDAVVESFFSSSTDSTPMFEYENLEDNSKEWTSLFDNDIPVTTDD
Consider B2, for which the “higher affinity than the strongest piecemeal interaction” value in the data set with Med15 ABD123 [15] is on record as “about 20 fold”. In the data set on Med15 KIX123, the “increase of Gcn4 affinity by presence of KIX along with ABD1,2,3” value is recorded as ~ 30%. In addition, in the data set with individual Med15 ABDs, the “affinity for individual ABDs (in words)” value is “affinity close to the stronger of the individual nAD or cAD interactions”.
